The inhibition is the drop in the measured response relative to a control, in per cent.

The nature of assay [1]: inhibitors of TNFa-induced NFkB p65 translocation, primary screen, imaging, HUVEC, MLSMR starter and 10KST1 sets (AID 438).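 For inhibition: signal is the nuclear over cytoplasmic p65 intensity ratio per well.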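 Note: compound added about 3h40 before a 20 min TNFalpha stimulation.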 As to conditions: HUVEC TNFa-induced p65 nuclear translocation; cell count: measured here: nuclei count (cytotoxicity indicator), at 2.08 µM; inhibition: at 2 µM, stronger effect = higher value, 0% TNFa-plus-vehicle, 100% no-TNFa wells.
Assay [2] is described as follows: endothelial E-selectin expression blockers – imaging, HUVEC, immunofluorescence, MLSMR starter and 10KST1 sets, primary screen (AID 487;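 active = visually confirmed hit in the image check and inhibition above 20%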;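 for inhibition: signal is fraction of cell area covered by stained E-selectin grains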;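 for nuclei count: 100% = median nuclei count of all wells on the same plate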). As to conditions: HUVEC TNFalpha-induced E-selectin immunofluorescence imaging, at 2 µM; inhibition: stronger effect = higher value; nuclei count: measured here: cell number, toxicity.
The nature of assay [3]: Primary imaging screen for DUSP6 inhibitors that restore phospho-Erk in transfected HeLa cells, chemical complementation (AID 609;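 active = compounds giving at least 50% inhibition in the cell-based MKP-3 phosphatase rescue imaging test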;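 for inhibition: phospho-Erk level distribution per well compared with pooled transfected vehicle control wells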). Particulars: HeLa MKP-3 transfected, phospho-Erk imaging KS statistic, at 10 µM, cells stimulated with TPA for 15 min.
For assay [4], the target named is Dual specificity protein phosphatase 6 (Homo sapiens) (UniProt Q16828). Described as above. As to conditions: HeLa MKP-3 transfected, phospho-Erk imaging KS statistic; at 10 µM; stronger effect = higher value; cells stimulated with TPA for 15 min.
The target in assay [5] is Voltage-gated potassium channel subunit beta-2 (Rattus norvegicus) (UniProt P62483). Briefly: inhibitors of rat Kvbeta2 reductase activity – biochemical, NADPH fluorescence, primary screen (AID 622;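 active = fluorescence slope higher than the sample average by over 3 SD, cut at about -0.22 in these data, passing the limit was not always enough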;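 note: slope of raw intensity against log time taken from 70 to 1610 s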). Particulars: recombinant KvBeta, 4-cyanobenzaldehyde reduction, at 10 µM, stronger effect = higher value.
Assay [6] has the same target. Briefly: enhancers of rat Kvbeta2 NADPH turnover – biochemical, NADPH fluorescence, primary screen (AID 623;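 active = NADPH fluorescence slope more negative than the mean of all samples by about 3 SD, 99.7% confidence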;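 note: fluorescence intensity change per second fitted from 20 to 320 s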). Particulars: Recombinant KvBeta, NADPH fluorescence decrease slope, 10 min; at 10 µM; stronger effect = lower value.
Assay [7] has as its target Alpha-2C adrenergic receptor (Homo sapiens) (UniProt P18825). Briefly: compounds altering alpha2C-coupled GIRK flux – cell-based, HEK293 alpha2C/GIRK1/2, thallium flux, primary screen (AID 624;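 active = fluorescence slope after compound addition differing from the mean of all screened samples at 99.7% confidence, in either direction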;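 note: slope of fluorescence ratio to pre-addition baseline per second over 15 to 24 s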). Particulars: thallium flux BTC fluorescence, at 10 µM, actives lie on both sides.
Assay [8] is described as follows: inhibitors of larval lipid processing in zebrafish, primary screen, whole organism, PED6 fluorescence, gall bladder and intestine (AID 686;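 active = a full or partial loss of lipid-probe fluorescence in the fish gall bladder, intestine or both, judged by eye; inactive = no fluorescence loss, or compound toxic to the fish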;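 note: larvae 5 to 7 days old with five fish per well; signal comes from phospholipase A2 cleavage of quenched PED6 carried via bile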). Particulars: Zebrafish larvae PED6 lipid processing, fluorescence scoring; screened at 20 µM (by protocol). Put shortly:
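Incubation: overnight exposure of larvae to compound plus PED6 / Test system: live zebrafish larvae aged 5-7 days, whole organism / Amount: 5 larvae per well / Read-out basis: visual per-well fluorescence inhibition score / Signal: visual fluorescence microscopy scoring of gall bladder, gut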

The nature of assay [9]: loss of swimming-algae plug formation – whole organism, Chlamydomonas reinhardtii, WT vs cilia-less mutant, absorbance, 96-well, primary screen (AID 463189;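 active = inhibition at or above 50% relative to wild type and mutant plate controls; inactive = inhibition below 50%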;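 note: 0% = wild type cc124 cells in DMSO and 100% = ciliumless bld1 mutant cells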). Particulars: Chlamydomonas reinhardtii gravitaxis, OD600 absorbance, 2 days; at 10 µM; stronger effect = higher value.
Setting [10] is: measured here: cell density z-score.
The mark [11] stands for this setting: measured here: nuclear c-Myc green intensity z-score.
Where [12] appears, read: measured here: nuclear pErk red intensity z-score, stronger effect = higher value.

SMILES strings stand for the structures. Calls of active or inactive are those of the source.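 Rule for the calls, unless noted: active = inhibition above 20% together with a positive visual image hit; inconclusive = visual image hit but inhibition not above 20%; inactive = no visual image hit.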

Sequence of Alpha-2C adrenergic receptor (Homo sapiens) (P18825 whole entry, looked up): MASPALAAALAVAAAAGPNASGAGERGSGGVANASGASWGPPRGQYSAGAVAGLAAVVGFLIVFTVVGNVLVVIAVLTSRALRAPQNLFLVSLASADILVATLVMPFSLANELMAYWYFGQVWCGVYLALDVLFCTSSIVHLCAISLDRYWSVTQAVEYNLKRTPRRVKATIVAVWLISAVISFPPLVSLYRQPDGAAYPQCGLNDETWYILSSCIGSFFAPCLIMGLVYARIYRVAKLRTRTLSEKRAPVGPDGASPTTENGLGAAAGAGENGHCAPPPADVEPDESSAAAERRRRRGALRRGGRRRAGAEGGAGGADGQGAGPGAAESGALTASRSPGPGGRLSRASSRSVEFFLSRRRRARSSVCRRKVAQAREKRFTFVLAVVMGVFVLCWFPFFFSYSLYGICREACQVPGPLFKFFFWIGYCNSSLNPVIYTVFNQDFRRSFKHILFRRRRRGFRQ
Sequence of Dual specificity protein phosphatase 6 (Homo sapiens) (Q16828 whole entry, looked up): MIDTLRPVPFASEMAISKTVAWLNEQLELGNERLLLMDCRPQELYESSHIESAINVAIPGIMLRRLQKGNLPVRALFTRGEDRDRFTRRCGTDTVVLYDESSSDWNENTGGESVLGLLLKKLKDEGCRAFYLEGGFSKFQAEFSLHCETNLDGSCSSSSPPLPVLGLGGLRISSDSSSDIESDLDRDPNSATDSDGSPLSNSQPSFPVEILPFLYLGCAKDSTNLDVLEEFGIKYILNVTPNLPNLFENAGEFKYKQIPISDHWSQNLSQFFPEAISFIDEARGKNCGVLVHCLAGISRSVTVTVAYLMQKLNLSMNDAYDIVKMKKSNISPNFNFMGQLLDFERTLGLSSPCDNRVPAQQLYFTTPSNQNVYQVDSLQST
Sequence of Voltage-gated potassium channel subunit beta-2 (Rattus norvegicus) (P62483 whole entry, looked up): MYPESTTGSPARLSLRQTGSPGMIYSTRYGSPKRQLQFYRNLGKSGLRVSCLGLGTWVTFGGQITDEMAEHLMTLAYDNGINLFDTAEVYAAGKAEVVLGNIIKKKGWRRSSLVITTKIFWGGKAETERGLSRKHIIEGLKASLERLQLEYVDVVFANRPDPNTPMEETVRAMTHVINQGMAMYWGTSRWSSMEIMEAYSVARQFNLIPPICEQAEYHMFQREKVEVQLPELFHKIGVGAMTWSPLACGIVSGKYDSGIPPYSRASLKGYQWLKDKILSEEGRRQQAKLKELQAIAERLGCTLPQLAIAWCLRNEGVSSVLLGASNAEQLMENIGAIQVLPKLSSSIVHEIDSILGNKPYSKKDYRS

Consider `CN(C)C=C1C(=O)c2ccccc2C1=O`, for which, in assay [1], the cell count stood at 574. The inhibition in [1] was -5.6% (inactive); in [2] it was -153% (inactive); in [4], 11.9% (inactive); in [9], 60.8% (active). This compound also returned a nuclei count in assay [2] of 132%. Moreover, the z-score in assay [3] (setting [10]) was -0.195; in [3] (setting [11]), -0.125; in assay [3] (setting [12]) it was -0.0657. The fluorescence slope in assay [5] was -0.423 (inactive). In addition, the NADPH fluorescence slope in assay [6] was -4.2e-05 (inactive). For the same compound, the slope in assay [7] was 0.00438 (inactive). For the same compound, the compound was called inactive in assay [8].

For `CCCc1[nH]nc2c1C(c1c(C)nn(-c3ccccc3)c1Cl)C(C#N)=C(N)O2` (stereo not given), the cell count in assay [1] turned out to be 673. For the same compound, the inhibition in assay [1] is -3.2% (inactive); in [2], -234% (inactive); in assay [4], 12.7% (inactive); in assay [9] it was -5.65% (inactive). The compound also showed a nuclei count in assay [2] of 148%. The z-score was 1.26 in [3] (setting [10]), 0.14 in assay [3] (setting [11]) and -0.117 in [3] (setting [12]). In addition, the fluorescence slope in assay [5] is -0.399 (inactive). The NADPH fluorescence slope in assay [6] is -1.9e-06 (inactive). The slope in assay [7] was 0.00594 (inactive). In [8], the outcome was inactive.

With `COc1cccc(C(=O)N2CCN(S(=O)(=O)Cc3ccccc3)CC2)c1OC`, the cell count in assay [1] was 424. In addition, the inhibition in assay [1] was -16.3% (inactive); in [2], -254% (inactive); in [4] it was 12.7% (inactive); in [9] it was 17.5% (inactive). Besides, the nuclei count in assay [2] stood at 195%. Also, the z-score in assay [3] (setting [10]) is 0.309; in [3] (setting [11]), -0.845; in assay [3] (setting [12]), -0.459. In assay [5], the fluorescence slope is -0.291 (inactive). Further, in [6], the NADPH fluorescence slope is 1.9e-05 (inactive). In assay [7], the slope was 0.00419 (inactive). In assay [8], the outcome was inactive.

In the case of `Cc1cc(C)c(C#N)c(SCC(=O)NC2CC2)n1`, the cell count in assay [1] is 646. For the same compound, the inhibition in [1] was -7.6% (inactive); in assay [2], -12% (inactive); in [4] it was 2.92% (inactive); in assay [9] it was 0.954% (inactive). In addition, the nuclei count in [2] worked out at 154%. Moreover, the z-score in assay [3] (setting [10]) is 2.42; in [3] (setting [11]), -0.939; in [3] (setting [12]), 0.0715. Besides, the fluorescence slope in [5] was -0.444 (inactive). For the same compound, in assay [6], the NADPH fluorescence slope is -5.6e-05 (inactive). In addition, the slope in assay [7] is 0.00581 (inactive). Further, in assay [8], the compound was called inactive.

With `CCC(=O)OC1=C2C(=Nc3c(c(=O)n(C)c(=O)n3C)C2c2ccccc2)c2ccccc21` (stereo not given), in [1], the cell count was 509. The inhibition in [1] was -2.9% (inactive); in assay [2] it was -57.1% (inactive); in assay [4] it was 1.9e-07% (inactive); in [9], 15.5% (inactive). In assay [2], the nuclei count amounted to 75.2%. The z-score in assay [3] (setting [10]) was -0.341; in [3] (setting [11]), 0.242; in assay [3] (setting [12]) it was 0.679. Moreover, in assay [5], the fluorescence slope is -0.505 (inactive). In addition, the NADPH fluorescence slope in assay [6] was -5.2e-05 (inactive). In assay [7], the slope was 0.00546 (inactive). Moreover, the outcome in assay [8] was inactive.

Take `CCCCN(CCCC)c1nc2ccccc2nc1C(C#N)C(=O)NCCCOC` (stereo not given): in assay [1], the cell count came to 382. The inhibition in assay [1] was -6.8% (inactive); in [2] it was -187% (inactive); in assay [4], -5.89% (inactive); in [9] it was 5.14% (inactive). Further, the nuclei count in assay [2] came to 156%. Further, the z-score in assay [3] (setting [10]) is -0.742; in assay [3] (setting [11]), 0.7; in assay [3] (setting [12]), 0.633. The fluorescence slope in assay [5] was -0.0828 (active). For the same compound, the NADPH fluorescence slope in assay [6] is 9.1e-06 (inactive). The slope in [7] was 0 (active). Moreover, the call in assay [8] was inactive.

Regarding `Cc1nc(N2CCN(Cc3ccccc3)CC2)c(C#N)c2c1COC(C)(C)C2`, in [1], the cell count was 686. Moreover, the inhibition in assay [1] was -5.4% (inactive); in [2], -178% (inactive); in assay [4], 3.66% (inactive); in [9], -5.61% (inactive). In addition, the nuclei count in assay [2] turned out to be 195%. The values for the z-score in [3] (setting [10]), in [3] (setting [11]) and in assay [3] (setting [12]) were 0.66, -1.21 and 0.193, respectively. For the same compound, the fluorescence slope in assay [5] is -0.487 (inactive). Also, the NADPH fluorescence slope in assay [6] was -0.000123 (inactive). Moreover, in [7], the slope was 0.00373 (inactive). For the same compound, the outcome in assay [8] was inactive.

Regarding `CN1CCN(CC(=O)Nc2nc(-c3ccccc3)cs2)CC1`, the cell count in assay [1] is 667. The inhibition in assay [1] is -3.3% (inactive); in assay [2] it was -41.9% (inactive); in [4], 0.671% (inactive); in assay [9], 8.3% (inactive). In addition, in [2], the nuclei count was 149%. In addition, the z-score in [3] (setting [10]) was -1.89; in [3] (setting [11]) it was 1.19; in [3] (setting [12]) it was 0.906. The fluorescence slope in assay [5] was -0.462 (inactive). Besides, the NADPH fluorescence slope in assay [6] is -0.000262 (inactive). The slope in assay [7] is 0.0053 (inactive). For the same compound, the compound was classed as inactive in assay [8].

Regarding `CCOC(=O)c1c(C(C#N)C#N)cc(C)nc1C`, the cell count in assay [1] came to 521. The inhibition in [1] is -5.3% (inactive); in assay [2] it was -83.6% (inactive); in assay [4], -2.07% (inactive); in assay [9], 9.41% (inactive). The compound further displayed a nuclei count in assay [2] of 129%. Besides, the z-score in [3] (setting [10]) is 0.584; in assay [3] (setting [11]), -0.43; in assay [3] (setting [12]), 0.768. Besides, in assay [5], the fluorescence slope was -0.509 (inactive). Moreover, the NADPH fluorescence slope in assay [6] is -8e-05 (inactive). Besides, the slope in assay [7] is 0.00491 (inactive). Besides, the compound was called inactive in assay [8].

In the case of `CCOC(=O)C(C)Oc1nc(Oc2ccccc2)nc(N(C)C)n1` (stereo not given), in assay [1], the cell count was determined as 645. For the same compound, the inhibition is -4.1% (inactive) in assay [1], -25.5% (inactive) in [2], -7.79% (inactive) in assay [4] and -18.7% (inactive) in [9]. The nuclei count in [2] was 183%. For the same compound, the z-score is 0.393 in assay [3] (setting [10]), -0.772 in [3] (setting [11]) and 1.44 in [3] (setting [12]). For the same compound, the fluorescence slope in [5] was -0.497 (inactive). In addition, in assay [6], the NADPH fluorescence slope was -5.5e-05 (inactive). For the same compound, the slope in assay [7] is 0.00486 (inactive). The compound was called inactive in assay [8].

For the origin of these results see PubChem BioAssay.
